Source: PubChem BioAssay (Sanford-Burnham Center for Chemical Genomics)
FLuc stim CS = FLuc activators, initial screening, artefact control for FLuc-dependent activation tests, biochemical, ATPlite luminescence; Luciferin 4-monooxygenase (Photinus pyralis), P08659; 200,000 tested, under 10 active; activation factor at 10 µM; ATPlite luciferase biochemical, 10 min; 0 = ATP-free wells, 1 = DMSO control;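 active means luciferase activation factor, scaled between plate controls, of at least 2 with compound at 10 µM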
Target sequence (P08659 whole entry, looked up): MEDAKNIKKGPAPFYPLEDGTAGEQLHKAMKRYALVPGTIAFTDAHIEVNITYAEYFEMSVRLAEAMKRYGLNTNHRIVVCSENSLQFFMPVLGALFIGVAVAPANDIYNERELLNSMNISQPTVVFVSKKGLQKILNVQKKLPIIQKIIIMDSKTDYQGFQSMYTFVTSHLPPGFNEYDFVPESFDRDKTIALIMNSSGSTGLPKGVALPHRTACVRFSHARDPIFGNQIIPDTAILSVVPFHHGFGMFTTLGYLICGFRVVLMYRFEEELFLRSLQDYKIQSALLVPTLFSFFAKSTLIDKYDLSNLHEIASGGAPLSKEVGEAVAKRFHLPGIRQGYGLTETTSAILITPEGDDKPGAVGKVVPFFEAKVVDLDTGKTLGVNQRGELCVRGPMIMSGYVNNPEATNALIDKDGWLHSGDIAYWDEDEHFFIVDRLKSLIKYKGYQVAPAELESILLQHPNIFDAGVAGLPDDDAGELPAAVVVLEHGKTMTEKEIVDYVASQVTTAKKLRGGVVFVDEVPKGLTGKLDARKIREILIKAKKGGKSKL
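Assay system: Luciferase/luciferin reagent mix; Medium: PBS as buffer for the ATP substrate; Dosing: test compounds dosed from 2 mM stocks in 100% DMSO; Times: 10 min, room temperature; Signal: luminescence from luciferase reaction; Read-out: luciferase activation; Controls: No-ATP low control, compound-free enzyme-plus-ATP high control.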
C8 TRAIL sens = viability loss with TRAIL in NB7+C8 cells, primary screen, TRAIL sensitizer project, cell-based, ATPlite luminescence; inhibition (viability loss, TRAIL sensitization), % at 10 µM; actives 1% (n = 360,000);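 active means compounds causing at least 50% loss of cell viability in the single-dose screen, relative to plate controls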
PPC-1+TRAIL kill = compounds killing PPC-1 cancer cells with TRAIL present, primary screen, TRAIL potentiator project, ATPLite luminescence, uHTS. cell killing (% activity), % at 4 µM or 5 µM. actives 0.41% (n = 220,000). PPC-1 cells + TRAIL, ATPLite viability luminescence;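 active means cell killing above 50% in the first pass at 4 µM, then a duplicate retest at 5 µM averaging 50% or more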;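 further: plate controls were cells with TRAIL plus DMSO for no effect and medium-only wells lacking cells for full effect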
FLuc inhib CS = firefly luciferase enzyme inhibitors, primary screen, artefact control for luciferase-based inhibitor screens, biochemical, luminescence, ATPLite | 10 min | Luciferin 4-monooxygenase (Photinus pyralis), P08659 | actives 1.5% (n = 200,000) | inhibition, % at 10 µM;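 active means inhibition above about 50% when tested at 10 µM, limit read from the data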
PPC1 cytotox = cytotoxicity in PPC-1 cells, confirmation, cytotoxicity control for TRAIL apoptosis potentiator project, cell-based, ATP content luminescence | actives 50% (n = 1,200) | PPC-1 viability, ATPlite luminescence, overnight | cytotoxicity, % at 5 µM | AID 1447, 2008 | shares compounds with PPC-1+TRAIL kill;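 active means reconfirmed compounds whose average cytotoxicity reaches 50% or more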;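 further: 0% = DMSO-treated cells and 100% = wells holding medium but no cells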
Numbers without * were called inactive; . = not tested or not shown. Sampled rows, rich in hits. Any-hit rate of the full collection: about 1.6%.

SMILES	FLuc stim CS	C8 TRAIL sens	PPC-1+TRAIL kill	FLuc inhib CS	PPC1 cytotox
CCOc1ccc(-c2cn3ccccc3n2)cc1	0	84*	91*	97*	89*
CCC(=O)Nc1cc2nn(-c3ccc(C)cc3)nc2cc1C	0.3	65*	59*	66*	55*
CSc1ccc(S(=O)(=O)NCC(=O)OCC(=O)N2CCCCC2C)cc1[N+](=O)[O-] (centres undefined)	.	11	.	.	.
O=C(N/N=C/C(Cl)=C\c1ccccc1)c1cnccn1	0.5	24	15	46	.
NS(=O)(=O)c1cccc(NC(=O)COC(=O)Cc2n[nH]c(=O)c3ccccc23)c1	.	-11	.	.	.
O=C(Nc1ccc(NC(=O)c2ccco2)nc1)c1ccco1	0.2	69*	53*	84*	52*
COC(=O)Cc1ccc(OC2(C)CCN(Cc3ccccc3OC(F)F)C2)cc1 (centres undefined)	.	-1	.	.	.
C[C@H](NC(=O)C1CCN(C(=O)[C@@H]2CCCN2C(=O)OC(C)(C)C)CC1)C(=O)NCc1ccc(F)cc1	.	14	.	.	.
O=C(NC1CCCc2ccccc21)c1cccc(F)c1 (centres undefined)	.	13	.	.	.
O=C(Nc1ccc2ccccc2c1)c1cccc(F)c1	.	16	10	.	.
O=C(CSc1nnc(-c2cccs2)o1)NCC1CN(Cc2ccccc2)CCO1 (centres undefined)	1	-14	1	-1	7
COc1ccc(OC)c(S(=O)(=O)N2CCC(C(=O)NCc3ccccn3)CC2)c1	.	3	.	.	.
N=c1cc(C2(O)CCCCC2)n2c(nc3ccccc32)s1	0.1	84*	75*	94*	78*
CS(=O)(=O)N(CC(=O)N1CCCC1)Cc1ccc(Cl)c(Cl)c1	.	2	.	.	.
CCN1C(=O)C2(C(C#N)=C(N)Oc3cc(C)oc(=O)c32)c2ccccc21 (centres undefined)	1	5	-10	0	2
Cc1cccc(OCCn2c(NC(=O)c3ccco3)nc3ccccc32)c1	1	13	7	4	13
O=C(Nc1ccc(N2CCOCC2)cc1)c1cnsn1	0.1	71*	73*	90*	71*
CCN(CC)CCCNC1=C(Cl)C(=O)c2ccccc2C1=O	1	94*	37	-2	36
COc1ccc(NC(=O)c2nc3ccccc3s2)cc1	0.4	46	36	61*	39
Cn1c(=N)n(CC(=O)c2ccccc2)c2ccccc21	.	81*	53*	.	57*
CCN(CC(=O)Nc1c(F)cccc1F)C(=O)c1ccc(C)c(S(=O)(=O)N2CCCCC2)c1	.	-12	.	.	.
CC(C)c1onc(C(=O)N2CCN(c3ccccc3)CC2)c1[N+](=O)[O-]	.	10	12	.	.
CC(NC(=O)COC(=O)C1CCN(c2ccc(C(F)(F)F)cn2)CC1)c1ccc(F)cc1 (centres undefined)	.	-5	.	.	.
CCc1ccn2cc(-c3cc(-c4ccccc4)no3)nc2c1	.	90*	81*	.	80*
O=C(Nc1ccc(Cl)c(Cl)c1)c1ccncc1	1	3	8	1	12
SMILES	FLuc stim CS	C8 TRAIL sens	PPC-1+TRAIL kill	FLuc inhib CS	PPC1 cytotox
COc1ccc(C(=O)CN2C(=O)c3ccccc3S2(=O)=O)cc1Br	.	20	.	.	.
CSc1ccc(/C=C/C(=O)Nc2ccccc2)cc1	0.2	58*	64*	83*	66*
O=[N+]([O-])c1ccc(SCc2ccncc2)nc1	.	-7	.	.	.
Cc1cccc(C(=O)n2c(=S)nc3cc(C)ccn32)c1	.	82*	78*	.	79*
COc1ccc(-c2nc3ccccc3c(=O)o2)cc1OC	0.9	7	-7	10	.
Cn1nc(C(F)(F)F)c(-c2ccc(Br)cc2)c1NC(=O)Nc1ccc(F)cc1F	.	9	13	.	.
COc1cccc(C(=O)/C=C/Nc2cccc(O)c2)c1	0	82*	85*	96*	86*
Oc1c(N=Nc2nn[nH]n2)ccc2ccccc12	.	45	.	.	.
CCOC(=O)c1ccc(NC(=O)CSc2nc3sc(C(=O)O)c(C)c3c(=O)[nH]2)cc1	1	-3	-6	-3	.
Cc1nc(/C(N)=N/OC(=O)c2ccccc2Cl)c(C(F)(F)F)o1	.	-19	12	.	.
